Measurements taken from PMC5091360 (Science Advances, 2016).
Ends that are not written are not given here.

What was measured:
[1] = tested on: ERK1/2 pathway in lymphatic endothelial cells (LECs); test: ERK1/2 phosphorylation in lymphatic endothelial cells; format: cell-based, human; settings: growth factor 100 ng/ml, 10 min, 37°C, 1% DMSO, heparin 10 U/ml
In short: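 Human dermal lymphatic microvascular endothelial cells were cultured overnight in EBM2 with 2% FBS, then starved 18 h in EBM2 with 0.2% BSA. They were stimulated with VEGF-A, VEGF-C or FGF-1, with or without test peptide or scrambled peptide (30 μg/ml). Lysates were immunoblotted for total and phospho-ERK1/2 using infrared-dye secondaries, and the phospho/total intensity ratio was taken. Two experiments were run; ANOVA with Tukey.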

mouse VEGFR-3 = test: phage binding assay, immobilized mouse VEGFR-3; settings: 10^8 TU in 50 μl PBS, 2 hours, room temperature; control insertless phage Fd; colony count or phage-FLISA; triplicate plating
human VEGFR-3 = test: phage binding assay, immobilized human VEGFR-3; settings: 10^8 TU in 50 μl PBS, 2 hours, room temperature; control insertless phage Fd; colony count or phage-FLISA; triplicate plating
FGF receptors = settings: cited from earlier work
VEGFR-3 = target: T1, VEGFR-3 (Mus musculus, UniProt P35917); test: competition assay, binding of phage PCAIWF to immobilized VEGFR-3
T1 sequence (P35917 25-770): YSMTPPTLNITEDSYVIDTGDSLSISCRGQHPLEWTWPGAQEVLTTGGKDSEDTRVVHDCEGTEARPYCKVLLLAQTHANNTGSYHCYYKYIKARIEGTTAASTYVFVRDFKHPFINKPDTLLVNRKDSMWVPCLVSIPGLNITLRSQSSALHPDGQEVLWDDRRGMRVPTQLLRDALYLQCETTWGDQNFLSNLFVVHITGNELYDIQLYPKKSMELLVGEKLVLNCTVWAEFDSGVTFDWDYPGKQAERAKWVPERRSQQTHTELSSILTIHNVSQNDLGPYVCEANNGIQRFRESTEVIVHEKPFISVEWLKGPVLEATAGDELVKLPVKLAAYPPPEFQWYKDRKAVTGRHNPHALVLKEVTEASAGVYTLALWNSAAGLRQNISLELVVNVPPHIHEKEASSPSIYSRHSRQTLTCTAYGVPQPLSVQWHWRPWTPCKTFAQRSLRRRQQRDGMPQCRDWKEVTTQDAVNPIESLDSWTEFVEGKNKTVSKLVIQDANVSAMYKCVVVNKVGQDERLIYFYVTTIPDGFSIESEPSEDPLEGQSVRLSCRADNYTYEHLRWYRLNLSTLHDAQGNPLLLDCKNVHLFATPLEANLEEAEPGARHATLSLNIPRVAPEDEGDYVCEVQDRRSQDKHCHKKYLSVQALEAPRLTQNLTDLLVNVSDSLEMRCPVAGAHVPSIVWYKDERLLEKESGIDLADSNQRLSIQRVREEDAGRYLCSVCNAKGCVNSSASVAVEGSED

[2] = target: T2, recombinant mouse VEGFR-3/Fc (mouse, UniProt P35917 25-770); test: phage binding assay
T2 sequence: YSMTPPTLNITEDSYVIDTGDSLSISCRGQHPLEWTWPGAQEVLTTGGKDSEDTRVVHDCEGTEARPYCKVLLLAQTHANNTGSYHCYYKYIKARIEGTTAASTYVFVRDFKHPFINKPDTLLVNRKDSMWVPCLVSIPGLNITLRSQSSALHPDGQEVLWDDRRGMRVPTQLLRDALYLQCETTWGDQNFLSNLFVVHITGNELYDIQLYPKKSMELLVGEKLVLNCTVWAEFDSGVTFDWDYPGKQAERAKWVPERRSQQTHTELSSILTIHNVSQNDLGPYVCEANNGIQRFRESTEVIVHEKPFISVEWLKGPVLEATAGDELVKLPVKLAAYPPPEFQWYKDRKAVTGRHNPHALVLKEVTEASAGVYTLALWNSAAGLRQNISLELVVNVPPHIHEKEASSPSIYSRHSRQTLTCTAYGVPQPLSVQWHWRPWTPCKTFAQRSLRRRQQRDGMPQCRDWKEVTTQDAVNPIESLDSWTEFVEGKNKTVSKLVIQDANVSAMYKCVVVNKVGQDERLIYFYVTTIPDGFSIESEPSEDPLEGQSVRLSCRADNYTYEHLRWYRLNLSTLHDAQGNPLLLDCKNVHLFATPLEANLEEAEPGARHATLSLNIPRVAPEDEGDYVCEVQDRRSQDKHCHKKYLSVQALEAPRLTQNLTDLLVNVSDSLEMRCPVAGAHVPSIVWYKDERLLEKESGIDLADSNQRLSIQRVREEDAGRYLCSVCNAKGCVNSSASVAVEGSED

[3] = target: T3, human VEGFR-3 extracellular domain (Fc fusion) (human, UniProt P35916 25-775); test: phage binding assay
T3 sequence: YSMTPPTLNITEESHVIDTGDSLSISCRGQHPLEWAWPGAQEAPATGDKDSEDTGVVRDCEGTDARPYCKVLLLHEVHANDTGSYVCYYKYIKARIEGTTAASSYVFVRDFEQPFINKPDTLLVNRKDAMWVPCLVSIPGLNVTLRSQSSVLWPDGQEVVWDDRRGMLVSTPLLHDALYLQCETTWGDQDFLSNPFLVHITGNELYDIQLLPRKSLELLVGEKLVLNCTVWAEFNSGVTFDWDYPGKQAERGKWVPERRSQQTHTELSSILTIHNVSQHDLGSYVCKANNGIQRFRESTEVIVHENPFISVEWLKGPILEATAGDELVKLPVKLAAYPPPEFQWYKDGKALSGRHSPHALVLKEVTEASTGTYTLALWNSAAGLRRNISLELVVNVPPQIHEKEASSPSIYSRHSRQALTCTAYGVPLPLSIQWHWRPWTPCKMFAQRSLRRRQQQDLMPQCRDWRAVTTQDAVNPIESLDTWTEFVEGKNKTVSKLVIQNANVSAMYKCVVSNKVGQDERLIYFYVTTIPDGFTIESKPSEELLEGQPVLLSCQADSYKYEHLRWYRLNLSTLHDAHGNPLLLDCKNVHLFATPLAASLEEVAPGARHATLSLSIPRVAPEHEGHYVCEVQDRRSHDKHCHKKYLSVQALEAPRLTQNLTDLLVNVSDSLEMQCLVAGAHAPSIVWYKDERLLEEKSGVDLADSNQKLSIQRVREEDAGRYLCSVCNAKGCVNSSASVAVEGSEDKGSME

[4] = target: T4, recombinant IgD2 domain of human VEGFR-3 (human, UniProt P35916 136-229); test: ELISA
T4 sequence: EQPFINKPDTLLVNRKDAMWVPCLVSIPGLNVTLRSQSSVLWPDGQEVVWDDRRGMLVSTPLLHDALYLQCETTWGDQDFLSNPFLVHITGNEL

[5] = target: T5, recombinant IgD2-3 domains of human VEGFR-3 (human, UniProt P35916 136-332); test: ELISA
T5 sequence: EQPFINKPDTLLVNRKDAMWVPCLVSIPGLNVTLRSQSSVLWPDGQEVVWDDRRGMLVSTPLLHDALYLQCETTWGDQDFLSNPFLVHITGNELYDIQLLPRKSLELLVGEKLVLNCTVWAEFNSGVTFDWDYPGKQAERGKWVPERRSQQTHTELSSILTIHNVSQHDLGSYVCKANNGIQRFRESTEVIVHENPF

[6] = target: T3, human VEGFR-3 extracellular domain (Fc …); test: ELISA
[7] = target: human VEGFR-2 extracellular domain (Fc fusion) (human, UniProt P35968 20-764); test: ELISA
[8] = target: human VEGFR-1 extracellular domain (Fc fusion) (human, UniProt P17948 27-758); test: ELISA
human VEGFR-1 = test: FLISA binding assay, NRP-2 to VEGFR-1; settings: rat NRP-2, FLISA
In short: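 Human VEGFR-1 extracellular domain coated at 200 ng per well in PBS overnight at 4°C, then blocked with Odyssey blocking buffer. Wells incubated with NRP-1 or NRP-2 in PBS with 10% (v/v) DMSO and 10% blocking buffer, with or without peptide (100 μg/ml). Bound NRP detected with goat anti-NRP-1 or anti-NRP-2 serum (1:100), then IRDye 680LT anti-goat, by infrared scanning. Duplicate wells; ANOVA with Tukey.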

human VEGFR-1 extracellular domain (Fc fusion), sequence (P17948 27-758): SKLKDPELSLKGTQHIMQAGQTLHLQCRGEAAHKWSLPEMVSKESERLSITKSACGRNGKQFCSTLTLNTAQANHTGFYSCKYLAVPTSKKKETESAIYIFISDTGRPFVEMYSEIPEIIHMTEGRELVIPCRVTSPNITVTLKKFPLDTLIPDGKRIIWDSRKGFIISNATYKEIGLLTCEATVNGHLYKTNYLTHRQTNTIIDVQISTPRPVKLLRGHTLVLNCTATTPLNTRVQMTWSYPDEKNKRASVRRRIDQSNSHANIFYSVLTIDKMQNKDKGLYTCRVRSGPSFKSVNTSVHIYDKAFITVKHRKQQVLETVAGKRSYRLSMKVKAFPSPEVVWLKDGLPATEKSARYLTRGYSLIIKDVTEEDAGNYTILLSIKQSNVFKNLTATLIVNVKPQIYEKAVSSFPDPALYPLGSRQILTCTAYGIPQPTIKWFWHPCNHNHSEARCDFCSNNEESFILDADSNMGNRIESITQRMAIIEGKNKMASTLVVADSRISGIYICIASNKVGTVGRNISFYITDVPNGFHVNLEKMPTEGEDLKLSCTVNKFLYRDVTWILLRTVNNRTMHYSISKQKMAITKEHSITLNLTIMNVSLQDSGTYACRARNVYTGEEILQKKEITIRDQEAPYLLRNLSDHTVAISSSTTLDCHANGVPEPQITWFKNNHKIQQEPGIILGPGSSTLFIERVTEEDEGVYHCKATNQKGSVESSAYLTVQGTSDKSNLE
human VEGFR-2 extracellular domain (Fc fusion), sequence (P35968 20-764): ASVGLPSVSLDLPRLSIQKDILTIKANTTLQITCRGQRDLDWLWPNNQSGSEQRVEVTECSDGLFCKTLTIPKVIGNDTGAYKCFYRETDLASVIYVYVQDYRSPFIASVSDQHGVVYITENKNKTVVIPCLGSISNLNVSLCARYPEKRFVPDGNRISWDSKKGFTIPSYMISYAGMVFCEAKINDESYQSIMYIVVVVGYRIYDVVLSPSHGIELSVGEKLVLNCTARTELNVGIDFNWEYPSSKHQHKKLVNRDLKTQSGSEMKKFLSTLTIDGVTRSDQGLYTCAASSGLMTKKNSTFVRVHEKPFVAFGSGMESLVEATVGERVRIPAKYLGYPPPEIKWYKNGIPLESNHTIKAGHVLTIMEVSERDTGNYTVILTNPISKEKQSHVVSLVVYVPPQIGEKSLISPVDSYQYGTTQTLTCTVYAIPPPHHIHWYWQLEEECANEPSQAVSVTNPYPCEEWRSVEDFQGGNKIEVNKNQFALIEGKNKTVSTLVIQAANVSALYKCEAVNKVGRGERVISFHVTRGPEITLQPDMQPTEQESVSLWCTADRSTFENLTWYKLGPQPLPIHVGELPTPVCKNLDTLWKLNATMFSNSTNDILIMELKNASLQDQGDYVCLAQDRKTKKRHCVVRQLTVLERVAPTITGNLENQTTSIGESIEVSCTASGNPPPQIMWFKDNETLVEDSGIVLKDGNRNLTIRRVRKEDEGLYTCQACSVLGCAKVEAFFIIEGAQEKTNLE

FGF-1: fibroblast growth factor, recombinant human ligand
phosphorylation of ERK1/2 upon growth factor stimulation [1]: phosphorylation of ERK1/2 increases

WVCSGG [phage WVCSGG]
phage binding to mouse VEGFR-3 (mouse VEGFR-3): both phages bound to mouse and human VEGFR-3 | phage binding to human VEGFR-3 (human VEGFR-3): both phages bound to mouse and human VEGFR-3

COc1c(C)c(C(=O)c2ccc(N)c(C(=O)[O-])c2)n2ccccc12.[Na+] [SSR128129E]
effect on FGF receptors (FGF receptors): binds to and prevents the activation of all four FGF receptors | interaction with ligand-binding domain of the FGF receptors (FGF receptors): does not interact with the ligand-binding domain of the receptors

PSAIWF [PSAIWF]
IC50 (VEGFR-3): ~278 µM

B1: phage WVCSGG (peptide)
peptide: WVCSGG
binding result [2]: binds | binding result [3]: binds

B2: synthetic peptide PCAIWF (peptide)
peptide: PCAIWF
binding result [4]: binds | binding result [5]: binds | binding result [6]: binds

B3: synthetic peptide WVCSGG (peptide)
peptide: WVCSGG
binding result [4]: binds | binding result [5]: binds

B4: phage PCAIWF (peptide)
peptide: PCAIWF
binding result [4]: binds | binding result [5]: binds | binding result [2]: binds | binding result [3]: binds

B5: synthetic peptide PSAIWF (peptide)
peptide: PSAIWF
binding result [7]: binds | binding result [8]: binds | binding result [6]: binds

B6: NRP-2: neuropilin, co-receptor for VEGF; rat NRP-2 (protein)
chain: QQDPPCGGRLNSKDAGYITSPGYPQDYPSHQNCEWVVYAPEPNQKIVLNFNPHFEIEKHDCKYDFIEIRDGDSESADLLGKHCGNIAPPTIISSGSVLYIKFTSDYARQGAGFSLRYEIFKTGSEDCSKNFTSPNGTIESPGFPEKYPHNLDCTFTILAKPRMEIILQFLTFDLEHDPLQVGEGDCKYDWLDIWDGIPHVGPLIGKYCGTKTPSKLRSSTGILSLTFHTDMAVAKDGFSARYYLVHQEPPENFQCNAPLGMESGRIANEQISASSTFSDGRWTPQQSRLHGDDNGWTPNVDSNKEYLQVDLRFLTMLTAIATQGAISRETQKGYYVKSYKLEVSTNGEDWMVYRHGKNHKVFQANNDATELVLNKLHTPLLTRFIRIRPQTWHLGIALRLELFGCRVTDAPCSNMLGMLSGLIADTQISASSTREYLWSPSAARLVSSRSGWFPRNPQAQPGEEWLQVDLGTPKTVKGVIIQGARGGDSITAMEARAFVRKFKVSYSLNGKDWEYIQDPRTQQPKLFEGNMHYDTPDIRRFEPVPAQYVRVYPERWSPAGIGMRLEVLGCDWTDSKPTVETLGPTVKSEETTTPYPMDEDATECGENCSFEDDKDLQLPSGFNCNFDFPEETCGWMYDRAKWLQSTWISSANPNDRTFPDDKNFLKLQSDGGREGQFGRLISPPVHLPRSPVCMEFQYQAMGGHGVALQVVREARQESKLLWVIREDQGSEWKHGRIILPSYDMEYQIVFEGVIGKGRSGEISIDDIRISTDVPLENCMEPISAFAVDIPEIHGGEGYEDEIDDDYEGDWNNSSSTSGAGSPSSGKEKSWLYTLDP
NRP-2 binding to VEGFR-1 (human VEGFR-1): strong interaction
